In PMC11208914 (Biochemistry and Biophysics Reports, 2024):
“Also recorded” adds a separate entry of the source. Like-named read-outs stand apart in the source and are kept apart here.

What was measured:
HeLa cells = assay: CellTiter-Glo cell viability test, HeLa cells; format: cell-based
Outline: (§1)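 HMC3 or HeLa cells were grown in DMEM with L-glutamine, 10 % FCS and 1 % penicillin/streptomycin, then seeded at 10^4 cells/well. Peptide in ½ dilutions (100 to 1.5 μg/ml) was added for 2 h at 37 °C and 5 % CO2. Medium was then replaced with DMEM/10 % FCS for 24 h, with untreated cells as control. ATP was read by CellTiter-Glo luminescence, in triplicate.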

HMC3 cells = assay: CellTiter-Glo cell viability test, HMC3 cells; format: cell-based; settings: Fig. 2; for cytotoxic effect on HMC3 cells at 100 μg/ml: about 100 μg/ml
Outline: as §1

ZIKV PF13 = format: cell-based, Zika virus; settings: FACS; for reduction in infection: virus treated before infection of HMC3 cells
Outline: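 HMC3 cells were seeded at 4.10^4 cells/well the day before. ZIKV PF13 (MOI 1.5) was preincubated with ½ dilutions of peptide (50 to 3 μg/ml) for 1 h at 37 °C, then added to cells for 1.5 h at 37 °C before medium replacement; duplicates. Trypsinized cells were fixed and permeabilized (30 min, 4 °C), stained with 4G2 anti-envelope antibody (1/500) and Alexa488 secondary (1/1000), then analysed by flow cytometry.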

Sequence | viability of HeLa cells at 100 μg/ml (HeLa cells) | concentration at which the peptide exhibits cytotoxicity to HeLa cells (HeLa cells; Fig. 3) | concentration at which the peptide remained non-toxic to HMC3 cells (HMC3 cells) | cytotoxic effect on HMC3 cells at 100 μg/ml (HMC3 cells) | reduction in infection (ZIKV PF13; 6.25 μg/ml) | reduction in infection (ZIKV PF13; 3 μg/ml) | cytotoxicity to HeLa cells (HeLa cells; even at high concentrations, Fig. 3) | effect on ZIKV PF13 infection (ZIKV PF13; non-cytotoxic concentrations 50 to 3 μg/ml, HMC3 cells)
ALWKTLLKKVLKAAAKAALKAVLVGAKA [K4K20K27S4] | 18% | 50 µg/mL | about 12.5 μg/ml | exhibited cytotoxicity | Approximately 90% | – | – | –
ALWKTLLKKVLKAAAKAALKAVLVGANA [K4K20S4] | approximately 1% | around 25 μg/ml | about 12.5 μg/ml | exhibited cytotoxicity | – | Approximately 90% | – | –
GLKKKIKEVGKEAAKAAAKAAGKAALGAVSEAV [K3K4B2] | – | – | – | no cytotoxic effects | – | – | non-cytotoxic; also recorded: did not exhibit any toxic effects | increased the infection
